Results taken from ChEMBL document CHEMBL1250541, “20-Aminosteroids as a novel class of selective and complete androgen receptor antagonists and inhibitors of prostate cancer cell growth” (Bioorg Med Chem, 2010).
pIC50: −log10 of the molar value. Activity calls are given as the source filed them. No cut-off for these calls is given here.

Experiments:
[1] = molecular target: T1, Androgen receptor (Homo sapiens) (UniProt P10275); test: Agonist activity at human androgen receptor expressed in human CV1 cells assessed as induction of receptor-mediated transactivation by MMTV-luciferase reporter gene assay; assay type: functional, cell-based; conditions: CV-1
T1 sequence (whole entry): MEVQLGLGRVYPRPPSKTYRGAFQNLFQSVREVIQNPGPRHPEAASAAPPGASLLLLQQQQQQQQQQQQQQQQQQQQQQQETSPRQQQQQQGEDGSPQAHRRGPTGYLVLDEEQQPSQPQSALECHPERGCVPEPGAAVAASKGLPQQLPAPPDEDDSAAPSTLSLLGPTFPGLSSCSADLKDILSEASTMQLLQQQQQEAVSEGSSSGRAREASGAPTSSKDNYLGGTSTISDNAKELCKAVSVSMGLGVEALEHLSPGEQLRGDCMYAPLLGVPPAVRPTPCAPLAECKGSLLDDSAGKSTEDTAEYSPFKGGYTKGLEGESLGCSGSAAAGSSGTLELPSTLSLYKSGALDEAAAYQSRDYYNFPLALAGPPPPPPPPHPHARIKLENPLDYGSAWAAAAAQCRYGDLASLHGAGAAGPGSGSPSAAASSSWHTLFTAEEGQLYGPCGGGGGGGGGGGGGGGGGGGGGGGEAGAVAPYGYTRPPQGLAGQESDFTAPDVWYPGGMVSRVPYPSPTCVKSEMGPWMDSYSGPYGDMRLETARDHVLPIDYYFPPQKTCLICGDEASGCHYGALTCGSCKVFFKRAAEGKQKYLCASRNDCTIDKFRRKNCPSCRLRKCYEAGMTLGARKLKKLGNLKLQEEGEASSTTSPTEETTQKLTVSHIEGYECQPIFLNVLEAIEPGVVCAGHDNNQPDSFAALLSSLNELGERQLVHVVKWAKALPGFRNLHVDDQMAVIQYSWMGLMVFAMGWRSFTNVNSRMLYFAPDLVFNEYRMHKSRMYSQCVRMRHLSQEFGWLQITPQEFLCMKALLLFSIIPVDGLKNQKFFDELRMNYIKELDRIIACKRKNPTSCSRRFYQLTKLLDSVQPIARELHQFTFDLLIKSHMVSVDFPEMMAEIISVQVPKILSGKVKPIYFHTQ
Method in brief: (§1)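 CV1 cells seeded at 1.2 × 10⁵ per well in DMEM with 5% charcoal-stripped serum, CaPO₄-transfected 18 h later with MMTV-luciferase reporter, human AR (wild type or T877A) expression vector and CMV-β-galactosidase control. After 24 h, medium was replaced with compounds alone or R1881. Cells were harvested 96 h later. Luciferase was normalized to β-gal (RLU). Duplicates, repeated at least twice.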

[2] = molecular target: T2, Androgen receptor (Homo sapiens, UniProt P10275); test: Antagonist activity at human androgen receptor expressed in human CV1 cells assessed as inhibition of receptor-mediated transactivation by MMTV-luciferase reporter gene assay; assay type: functional, cell-based, CV-1
T2 sequence (P10275 whole entry): T1 sequence (whole entry)

[3] = test system: Androgen receptor (Homo sapiens), P10275 [T878A]; test: Agonist activity at human androgen receptor T877A mutant expressed in human CV1 cells assessed as induction of receptor-mediated transactivation by MMTV-luciferase reporter gene assay; assay type: functional, cell-based; conditions: CV-1; method in brief: as §1
[4] = test system: Androgen receptor (Homo sapiens), P10275 [T878A]; test: Antagonist activity at human androgen receptor T877A mutant expressed in human CV1 cells assessed as inhibition of receptor-mediated transactivation by MMTV-luciferase reporter gene assay; assay type: functional, cell-based; conditions: CV-1
Method in brief: (§2)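 CV1 cells in DMEM with 5% charcoal-stripped serum, transfected by CaPO₄ with MMTV-luciferase, wild-type or T877A human AR vector and CMV-β-galactosidase. Compounds were added together with the agonist R1881 24 h post-transfection. After a further 96 h, luciferase was read and normalized to β-gal activity as RLU. Duplicates, repeated at least twice. NBBS antagonist and DMSO served as controls.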

[5] = molecular target: T1, Androgen receptor (Homo sapiens); test: Antagonist activity at human androgen receptor in human LNCAP cells assessed as inhibition of PSA mRNA expression by RT-PCR; assay type: functional, cell-based
Method in brief: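 LNCaP cells treated with or without androgens plus compounds at 10 µM. DMSO-treated cells served as control. PSA mRNA was normalized to beta-actin expression.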

[6] = test system: LNCaP; test: Cytotoxicity against human LNCAP cells at 10 uM after 2 days; assay type: functional, cell-based
Method in brief: (§3)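 Cells seeded in triplicate in 6-well plates at 25 × 10³ (LNCaP) or 5 × 10³ (PC3) per well in medium with 5% FCS. After 2 days they were treated with DMSO or compounds, with medium and compound renewed every second/third day. Cells were counted on the indicated days and normalized to day 0. Atraric acid served as positive control.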

[7] = molecular target: T1, Androgen receptor (Homo sapiens); test: Antagonist activity at human androgen receptor expressed in human CV1 cells assessed as inhibition of receptor-mediated transactivation at 1 uM by MMTV-luciferase reporter gene assay; assay type: functional, cell-based; conditions: CV-1; method in brief: as §2
[8] = test system: Androgen receptor (Homo sapiens), P10275 [T878A]; test: Antagonist activity at human androgen receptor T877A mutant expressed in human CV1 cells assessed as inhibition of receptor-mediated transactivation at 1 uM by MMTV-luciferase reporter gene assay; assay type: functional, cell-based; conditions: CV-1; method in brief: as §2
[9] = test system: PC-3; test: Cytotoxicity against human PC3 cells after 2 days; assay type: functional, cell-based; method in brief: as §3
[10] = test system: LNCaP; test: Induction of senescence in human LNCAP cells assessed as beta galactosidase activity after 3 days; assay type: functional, cell-based

Sequence of Androgen receptor (Homo sapiens), P10275 [T878A] (P10275 whole entry T878A): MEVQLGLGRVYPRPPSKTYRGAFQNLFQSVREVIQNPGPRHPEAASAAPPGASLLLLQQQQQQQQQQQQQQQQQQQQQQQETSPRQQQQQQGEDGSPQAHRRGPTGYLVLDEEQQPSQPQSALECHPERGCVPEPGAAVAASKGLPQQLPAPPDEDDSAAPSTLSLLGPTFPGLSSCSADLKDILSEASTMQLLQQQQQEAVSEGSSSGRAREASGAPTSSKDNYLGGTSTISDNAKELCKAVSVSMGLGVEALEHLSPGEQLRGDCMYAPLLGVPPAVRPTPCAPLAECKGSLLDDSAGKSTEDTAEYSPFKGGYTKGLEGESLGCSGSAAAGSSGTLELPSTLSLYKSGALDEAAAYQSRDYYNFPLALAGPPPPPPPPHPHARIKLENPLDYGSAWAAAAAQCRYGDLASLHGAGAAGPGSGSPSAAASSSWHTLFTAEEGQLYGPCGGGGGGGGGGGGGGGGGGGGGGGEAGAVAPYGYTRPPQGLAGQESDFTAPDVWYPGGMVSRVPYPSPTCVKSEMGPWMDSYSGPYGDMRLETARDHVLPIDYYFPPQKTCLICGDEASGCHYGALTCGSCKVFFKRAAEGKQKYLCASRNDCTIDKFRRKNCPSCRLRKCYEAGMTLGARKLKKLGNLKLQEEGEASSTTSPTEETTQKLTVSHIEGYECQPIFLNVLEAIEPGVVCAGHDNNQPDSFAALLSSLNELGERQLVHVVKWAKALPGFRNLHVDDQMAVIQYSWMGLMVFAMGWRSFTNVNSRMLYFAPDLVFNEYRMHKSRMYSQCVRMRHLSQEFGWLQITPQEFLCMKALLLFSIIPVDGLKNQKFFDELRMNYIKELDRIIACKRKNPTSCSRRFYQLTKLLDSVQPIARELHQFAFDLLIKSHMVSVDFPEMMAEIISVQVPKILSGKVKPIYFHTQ

Activity [1]	pIC50 [2]	Activity [3]	SMILES	other results
inactive	5.70	inactive	C[C@]12CC[C@H]3[C@@H](CC=C4C[C@@H](O)CC[C@@]43C)[C@@H]1CC[C@@H]2[C@@]1(C)CC=CC(=O)N1	Activity [4]: Active; Activity [5]: Active
inactive	6.30		C[C@]12CC[C@H]3[C@@H](CCC4=CC(=O)CC[C@@]43C)[C@@H]1CC[C@@H]2[C@]1(C)CC=CC(=O)N1	
inactive	5.52	inactive	C[C@]12CC[C@H]3[C@@H](CC=C4C[C@@H](O)CC[C@@]43C)[C@@H]1CC[C@@H]2[C@]1(C)CC=CC(=O)N1	Activity [7]: Active; Activity [8]: Active; Activity [5]: Active; Activity [6]: Active; Activity [9]: inactive; Activity [10]: Active

Continued, compound first:

SMILES	Activity [1]	pIC50 [2]	Activity [3]	other results
C[C@]12CC[C@H]3[C@@H](CC=C4C[C@@H](O)CC[C@@]43C)[C@@H]1CC[C@@H]2[C@](C)(N)Cc1ccccc1	inactive			
C=CC(C)[C@@](C)(N)[C@H]1CC[C@H]2[C@@H]3CC=C4C[C@@H](O)CC[C@]4(C)[C@H]3CC[C@@]21C (some centres undefined)	inactive		Active	
COC(=O)c1c(C)cc(O)c(C)c1O				Activity [6]: Active
C=CC[C@](C)(N)[C@H]1CC[C@H]2[C@@H]3CC=C4C[C@@H](O)CC[C@]4(C)[C@H]3CC[C@@]21C	inactive		Active	
C=CC[C@@](C)(N)[C@H]1CC[C@H]2[C@@H]3CC=C4C[C@@H](O)CC[C@]4(C)[C@H]3CC[C@@]21C	inactive		Active	
